An excerpt weighted towards active compounds, which were near 0.17% of everything screened.
Bim-Bcl-B – inhibitors of Bim-Bcl-B interaction, human. bead-based flow cytometry, Bim peptide-Bcl-B binding. Q9HD36. inhibition, % at 10 µM. hit rate 0.073% among 190,000. AID 951
Bcl-2 Bim block – inhibitors of Bim-Bcl-2 interaction, human; P10415; Bead-based flow cytometry, Bim peptide-Bcl-2 binding; inhibition, % at 10 µM; hit rate 0.06% among 190,000; in the data active = inhibition above about 40%
Target sequence (P10415 whole entry, looked up): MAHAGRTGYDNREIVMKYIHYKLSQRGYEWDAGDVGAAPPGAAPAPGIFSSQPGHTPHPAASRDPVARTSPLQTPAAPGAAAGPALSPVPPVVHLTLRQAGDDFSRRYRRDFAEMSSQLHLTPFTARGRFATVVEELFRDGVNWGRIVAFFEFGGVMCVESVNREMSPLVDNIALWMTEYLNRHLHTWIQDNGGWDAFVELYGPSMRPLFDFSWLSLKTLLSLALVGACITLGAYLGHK
Bim-Bfl-1 – disrupts Bim binding to human Bfl-1; Q16548; Bead-based flow cytometry, Bim-Bfl-1 binding inhibition; inhibition, % at 10 µM; hit rate 0.12% among 190,000
Target sequence (Q16548 whole entry, looked up): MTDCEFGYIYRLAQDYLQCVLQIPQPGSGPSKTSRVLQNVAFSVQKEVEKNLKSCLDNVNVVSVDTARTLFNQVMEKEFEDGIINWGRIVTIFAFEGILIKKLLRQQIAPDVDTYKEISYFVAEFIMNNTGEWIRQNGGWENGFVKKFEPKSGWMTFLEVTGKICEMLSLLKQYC
Bcl-W Bim block – human Bim-Bcl-W interaction inhibition. Q92843. bead-based flow cytometry, Bim peptide-Bcl-W binding. inhibition, % at 10 µM. hit rate 0.02% among 190,000. AID 952;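 note: higher means less fluorescent Bim peptide bound to Bcl-W beads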
Target sequence (Q92843 whole entry, looked up): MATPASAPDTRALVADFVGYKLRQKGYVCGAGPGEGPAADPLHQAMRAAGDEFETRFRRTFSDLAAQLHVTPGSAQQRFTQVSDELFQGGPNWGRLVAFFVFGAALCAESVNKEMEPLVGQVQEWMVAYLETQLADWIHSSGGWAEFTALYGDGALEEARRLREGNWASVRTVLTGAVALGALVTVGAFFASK
Bcl-XL Bim block – disrupts Bim peptide binding to human Bcl-XL; Q07817; bead flow cytometry, fluorescence; inhibition, % at 10 µM; hit rate 0.04% among 190,000; AID 1007
Calb biofilm kill – mixture kills Candida albicans biofilm cells; C. albicans biofilm persisters + clotrimazole, fluorescence viability; primary screen in compound mixtures of four per well; hit rate 0.02% among 120,000; inhibition, % at 7.6 µM;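 active = inhibition above 30.3% in the primary screen of four-compound pools, then above 30% when the compound was retested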;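 note: compounds exposed to preformed 24 h biofilms for 48 h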
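Incubation: 24 h biofilm formation, then 48 h compound exposure, 37 °C | Material: C. albicans biofilms | Buffer or medium: RPMI/MOPS medium, pH 7.0 | Measured by: 2-h Alamar Blue fluorescence, 535/590 nm excitation/emission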
Bim-Bcl-XL DR – Bim-Bcl-XL interaction regulation, dose confirmation; shares compounds with Bim-Bfl-1; AID 2084; inhibition of binding at 100 µM; 40 tested, under 10 active; bead-based flow cytometry, Bim-Bcl-XL binding; call rule not given here
Each line names hits and unclear results; the compound was inactive in the other large screens (follow-up assays come after a bar, where shown). Cut-off read from the data, not from the text of the source, unless noted: active = inhibition above about 40%.

COC(=O)[C@H](CCSC)NC(=O)N1CCN(c2cccc(C(F)(F)F)c2)CC1	none (no result: Calb biofilm kill)
Cc1cc(C)cc(N2C(=O)CSC2c2ccccn2)c1 (centres undefined)	none
CN(Cc1ccccc1)C(=O)c1[nH]cnc1C(=O)N[C@@H](CCCCNC(=O)OC(C)(C)C)C(=O)OC(C)(C)C	Bim-Bcl-B 73, Bcl-2 Bim block 83, Bim-Bfl-1 45
CC1C=CCC2C(=O)N(c3ccc(OC(=O)c4cccs4)cc3)C(=O)C12 (centres undefined)	Bim-Bcl-B 70, Bcl-2 Bim block 79, Bim-Bfl-1 55
COCCN(C(=O)CCc1ccc(OC)cc1)c1nnc(-c2ccncc2)s1	none
Cc1cc(NC(=O)c2ccc(S(=O)(=O)N(C)C)cc2)n(-c2ccccn2)n1	none (no result: Calb biofilm kill)
O=C(NCCCO)c1ccc2nc(-c3ccco3)c(-c3ccco3)nc2c1	Bim-Bfl-1 52.0
Cc1nnc(Sc2cc(NCCO)c([N+](=O)[O-])c3nonc23)s1	Bim-Bfl-1 55 | Bim-Bcl-XL DR inactive
CC(C)(C)OC(=O)N/N=C\c1ccc[nH]1	none
Cc1ccc(S(=O)(=O)N2CCCCC2)cc1NC(=O)COC(=O)Cc1ccc(Cl)cc1	none
C1=CC2c3ccccc3NC(c3ccncc3)C2C1 (centres undefined)	Bim-Bfl-1 55 (no result: Calb biofilm kill)
Clc1ccc2c(N/N=C/c3ccccc3Br)ccnc2c1	Bim-Bfl-1 43
O=C(COC(=O)CCC(=O)c1cccs1)Nc1ncc(Cl)cc1Cl	none
O=C(Nc1ccccc1)Nc1ccc2ncoc2c1	Bim-Bcl-B 52, Bcl-2 Bim block 41, Bcl-XL Bim block 59
CCN(C(=O)COC(=O)/C=C/c1ccccc1[N+](=O)[O-])C1CCS(=O)(=O)C1 (centres undefined)	none
N/C(Cc1ccc(Cl)c(Cl)c1)=N\OC(=O)c1cccs1	Bim-Bcl-B 41 (no result: Calb biofilm kill)
CCCCCCc1cc2cc(C(=O)Nc3ccccc3)c(=O)oc2cc1O	Bim-Bcl-B 50.0, Bcl-2 Bim block 45.0
CCOC(=O)CSC1=NC(=O)/C(=C\c2ccc(OC(C)=O)cc2)S1	Bim-Bfl-1 58 (no result: Calb biofilm kill)
O=C(Nc1ccc(N2CCOCC2)cc1)c1ccc2nc(-c3ccco3)c(-c3ccco3)nc2c1	none (no result: Calb biofilm kill)
CCC(=O)OCCNc1cc(Sc2nc3ccccc3s2)c2nonc2c1[N+](=O)[O-]	Bim-Bfl-1 54 (no result: Calb biofilm kill)
C(=N\Nc1nc2ccccc2[nH]1)/c1ccncc1	none
O=[N+]([O-])c1c(NCCCO)cc(Sc2nc3ccccc3s2)c2nonc12	Bim-Bfl-1 61 (no result: Calb biofilm kill) | Bim-Bcl-XL DR inactive
CN(C)C(CN1C(=O)C2CC=CCC2C1=O)c1cn(C)c2ccccc12 (centres undefined)	none (no result: Calb biofilm kill)
Cc1ccc(-c2cc(-c3ccccc3)c(C#N)c(N)n2)o1	Bim-Bfl-1 42.0 (no result: Calb biofilm kill)
O=C(Nc1ccccc1)c1ccc2nc(-c3ccco3)c(-c3ccco3)nc2c1	Bim-Bfl-1 45.0 (no result: Calb biofilm kill)
Clc1nc2ccccc2cc1/C=N/Nc1nc2ccccc2[nH]1	Bim-Bcl-B 94, Bcl-2 Bim block 93, Bim-Bfl-1 69, Bcl-W Bim block 58, Bcl-XL Bim block 58
CN(C)c1oc(-c2ccc(OCc3ccccc3)cc2)nc1C#N	none (no result: Calb biofilm kill)
CCOC(=O)c1c(NC(=O)C2CCCO2)sc2c1CCC2 (centres undefined)	none (no result: Calb biofilm kill)
CCOC(=O)c1cc2c(=O)n3ccccc3nc2n(Cc2ccco2)c1=NC(=O)c1cccnc1	none (no result: Calb biofilm kill)
CCCCCCc1cc2cc(C(=O)NCc3ccccc3)c(=N)oc2cc1O	none
CC(C)(C)OC(=O)Cn1c(=O)cnc2ccccc21	none (no result: Calb biofilm kill)
CN(C)c1ccc(/C=C/c2ccc3ccccc3[n+]2C)cc1	Calb biofilm kill 34.5
COc1ccc(-c2nc(NC(=O)Cn3cnnn3)sc2C)cc1	none
CCCNc1nc(C)cc(-c2cc(C(=O)NCc3ccccc3)on2)n1	none (no result: Bim-Bcl-B, Bcl-2 Bim block, Bim-Bfl-1, Bcl-W Bim block, Bcl-XL Bim block)
Cc1ccc(C(=O)N(CCCN(C)C)c2nc3ccc(Cl)cc3s2)cc1C	Bim-Bcl-B 79.0, Bcl-2 Bim block 82.0, Bim-Bfl-1 57.0
O=C1C=C(c2ccccc2)C[C@H](c2cccs2)[C@H]1n1cnc([N+](=O)[O-])c1	none (no result: Calb biofilm kill)
O=C(O)c1cccc(NC2=C(Cl)C(=O)c3ccccc3C2=O)c1	Bim-Bfl-1 60
COc1cc(CNc2ccc(N3CCCC3)cc2)ccc1OCc1ccccc1	Bim-Bfl-1 47.0
CN1C(=O)C(O)(C2OC(C)(C)CCC2=O)c2ccccc21 (centres undefined)	none (no result: Calb biofilm kill)
O=C(Nc1ccc2nc(-c3ccco3)c(-c3ccco3)nc2c1)N1CCN(c2ccccn2)CC1	Bim-Bfl-1 53.0
COc1ccc(/C=N/n2cc(-c3ccccc3)nc2N)cc1	Bim-Bcl-B 84.0, Bcl-2 Bim block 84.0, Bim-Bfl-1 65.0 (no result: Calb biofilm kill)
Cc1ccc(Cl)c(OCCCN(C)Cc2ccccc2)c1	none (no result: Bim-Bcl-B, Bcl-2 Bim block, Bim-Bfl-1, Bcl-W Bim block, Bcl-XL Bim block)
Cc1ccc(C)n1-c1ccc(N2CCOCC2)c([N+](=O)[O-])c1	none (no result: Bim-Bcl-B, Bcl-2 Bim block, Bim-Bfl-1, Bcl-W Bim block, Bcl-XL Bim block)
COCCn1c(N)c(C(=O)Nc2sc3c(c2C(=O)OC)CCCC3)c2nc3ccccc3nc21	Bcl-XL Bim block 41.0 (no result: Calb biofilm kill)
CC(=O)c1cc(-c2ccccc2)n(CC(=O)N2CCN(C3CCCC3)CC2)c1C	none (no result: Calb biofilm kill)
CCC(=O)N(C1=C(NC)C(=O)c2ccccc2C1=O)C(C)C	none
Cc1nc2cc(NC(=O)N3CCN(c4ccccn4)CC3)ccc2o1	none (no result: Calb biofilm kill)
CCC(/C=C1\Sc2ccc(OC)cc2N1CCO)=C\c1sc2ccc(OC)cc2[n+]1CCO	Bcl-2 Bim block 60, Bim-Bfl-1 62, Bcl-W Bim block 40, Bcl-XL Bim block 51
CC(=O)N1CCN(c2c(F)c(F)c(C(F)(F)F)c(F)c2F)CC1	Calb biofilm kill 62.0
O=C1C(Cl)=C(N2CCN(c3ccccc3[N+](=O)[O-])CC2)C(=O)c2ccccc21	Bim-Bfl-1 68 | Bim-Bcl-XL DR inactive
Cc1ccc(S(=O)(=O)N2CCCCC2)cc1NC(=O)COC(=O)c1ccccc1F	Bim-Bcl-B 74, Bcl-2 Bim block 78, Bim-Bfl-1 48
Cc1ccc(NCC(=O)c2ccccc2)cc1Cl	none (no result: Calb biofilm kill)
Cc1ccc(CN2CCN(C/C=C/c3ccc(F)cc3)CC2CCO)o1 (centres undefined)	none
CCC(/C=C1\Sc2ccc(OC)cc2N1CC)=C\c1sc2ccc(OC)cc2[n+]1CCCS(=O)(=O)[O-]	none
O=C1Nc2ccc([N+](=O)[O-])cc2OC1CCN1CCN(Cc2ccc3c(c2)OCO3)CC1 (centres undefined)	Bim-Bcl-B 73.0, Bcl-2 Bim block 72.0, Bim-Bfl-1 47.0
NC(=O)c1c(NC(=O)C2CCCO2)sc2c1CCCC2 (centres undefined)	Bcl-XL Bim block 42
O=C(NCCO)Nc1ccc2nsnc2c1	none
Cc1ccc(NC2=C(NC(=O)c3ccccc3)C(=O)c3ccccc3C2=O)cc1Cl	Bim-Bfl-1 50
O=C(CSc1nnc(Cc2cccs2)n1C1CCCCC1)N1CCN(C(=O)c2ccco2)CC1	none (no result: Calb biofilm kill)
Cc1ccc(C2(CCNC(C)c3cccs3)CCOC(C(C)C)C2)cc1 (centres undefined)	Calb biofilm kill 41
CCSc1nnc(CNc2ccc(F)cc2)n1CC1CCCO1 (centres undefined)	none (no result: Calb biofilm kill)

High-throughput results deposited in PubChem BioAssay by several laboratories.
